For data set [1], the system named is Rattus norvegicus. The data set is described as follows: Compound was tested in vivo for its ability to induce catalepsy in rats upon intraperitoneal administration. Format: functional. The note with it: ip. In short, it runs like this: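 Adult outbred male rats, 200–250 g, dosed ip with compound in saline containing 3% Tween 80. Forepaws placed on a bar 7 cm high (Morpurgo apparatus) at 0.5, 1.0, 1.5 and 2 h. Bar time scored 0–3, tested twice per session at 2-min intervals. Scores are given as percent of the maximal cumulative score (15).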

For data set [2], the system named is Rattus norvegicus. The data set is described as follows: Compound was tested in vivo for its ability to antagonize extrapolatory behavior impairment induced by DOPA in rats upon intraperitoneal administration. The format is functional. The following applies: ip. In short, it runs like this:
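Outbred albino male rats, 180–200 g, placed in a water-plunged cylinder (22 °C) and must dive under its edge within 2 min; non-escapers discarded. A day later, Madopar (100 mg/kg L-DOPA + 25 mg/kg benserazide in 3% Tween 80) is given ip 60 min before testing. Compound in saline + 3% Tween 80 is given ip 10 min before Madopar. Successful escapes are recorded. ED50 with 95% confidence limits by linear regression, eight rats per dose.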

The nature of data set [3]: Acute toxicity on male outbred albino mice upon intraperitoneal administration. The following applies: mouse, in vivo, ip. In short, it runs like this: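 Male outbred albino mice (Moscow region), 20–25 g, housed five per cage with free food and water at 21–22 °C, 40–50% humidity, 12/12 h light/dark. Single ip injection at doses up to 500–1000 mg/kg. Surviving animals were counted 2, 24 and 48 h after injection.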

In another data set the test system is Mus musculus. Kind of data set: Compound was tested in vivo for its ability to antagonize apomorphine-induced climbing response in mice upon intraperitoneal administration. Format: functional. The note with it: ip. In short, it runs like this: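 C57BL/6 male mice, 22–25 g, adapted 1 h in wire mesh cages. Compound in saline with 3% Tween 80 given ip 15 min before apomorphine 5.0 mg/kg sc (in saline with 0.1% ascorbic acid). Climbing scored 0–4 every 2 min, 30 readings, from 15 min after apomorphine. Totals are expressed as % of vehicle control. ED50 with 95% confidence limits by log-dose linear regression, 8–16 mice per dose.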

Peptide text beside a SMILES is read from it. * marks the point of attachment. Nonanoyl = CCCCCCCCC(=O)*; Hexanoyl = CCCCCC(=O)*; Pentanoyl = CCCCC(=O)*

As usually defined, the ED50 is the midpoint of the dose-response relation. As usually defined, the LD50 is the dose at which mortality reaches 50%. Higher therefore signals a less toxic substance.

As to `CCCCCC(=O)N1CCC[C@H]1C(=O)N[C@@H](Cc1ccc(O)cc1)C(N)=O` (Hexanoyl-Pro-Tyr-NH2), the ED50 is greater than 500 mg/kg with Rattus norvegicus [1], 0.4 mg/kg in the data set with Rattus norvegicus [2] and 0.5 mg/kg in the data set with Mus musculus. Also, in data set [3], the 50% lethal dose (LD50) was greater than 500 mg/kg.
On to `NC(=O)[C@@H](Cc1ccc(O)cc1)NC(=O)[C@@H]1CCCN1C(=O)Cc1ccccc1`, for which the ED50 in the data set on Mus musculus was greater than 8 mg/kg.
On to `NC(=O)[C@H](Cc1ccc(O)cc1)NC(=O)[C@@H]1CCCN1`, for which the ED50 was greater than 500 mg/kg in the data set on Rattus norvegicus [1], 1.6 mg/kg in the data set on Rattus norvegicus [2] and 3.4 mg/kg in the data set on Mus musculus. This molecule gave an LD50 in data set [3] greater than 500 mg/kg.
Turning to `CCN1CCC[C@H]1CNC(=O)c1c(OC)ccc(Br)c1OC` [REMOXIPRIDE], the ED50 with Rattus norvegicus [1] is 8.7 mg/kg; in the data set on Rattus norvegicus [2] it was 0.31 mg/kg; in the data set on Mus musculus, 1.2 mg/kg. The same molecule yielded an LD50 in data set [3] of 302 mg/kg.
Turning to `CCCCC(=O)N1CCC[C@H]1C(=O)N[C@@H](Cc1ccc(O)cc1)C(N)=O` (Pentanoyl-Pro-Tyr-NH2), it took a dose of 3.2 mg/kg to reach the 50% effect level with Mus musculus (ED50).
The same measure, in the same setting: the value for `NC(=O)[C@H](Cc1ccc(O)cc1)NC(=O)[C@H]1CCCN1C(=O)Cc1ccccc1` was 4.9 mg/kg.
Regarding `O=C(CCCN1CCC(O)(c2ccc(Cl)cc2)CC1)c1ccc(F)cc1` [HALOPERIDOL], the median effective dose (ED50) was 0.5 mg/kg with Rattus norvegicus [1], 0.14 mg/kg in the data set on Rattus norvegicus [2] and 0.1 mg/kg with Mus musculus. In data set [3], this molecule showed a 50% lethal dose (LD50) of 35 mg/kg.
In the case of `NC(=O)[C@H](Cc1ccc(O)cc1)NC(=O)[C@@H]1CCCN1C(=O)Cc1ccccc1`, the figures for the ED50 in the data set on Rattus norvegicus [1], in the data set on Rattus norvegicus [2] and with Mus musculus were greater than 1000 mg/kg, 1.5 mg/kg and 2.2 mg/kg, respectively. This molecule showed an LD50 in data set [3] greater than 1000 mg/kg.
As for `CN1CCN(C2=Nc3cc(Cl)ccc3Nc3ccccc32)CC1` [CLOZAPINE], the median effective dose (ED50) in the data set with Rattus norvegicus [1] is greater than 32 mg/kg; in the data set on Rattus norvegicus [2], 20 mg/kg.
For `NC(=O)[C@@H](Cc1ccc(O)cc1)NC(=O)[C@@H]1CCCN1`, the median effective dose (ED50) in the data set with Mus musculus is greater than 16 mg/kg.
In the data set with Mus musculus, `CCCCCCCCC(=O)N1CCC[C@H]1C(=O)N[C@@H](Cc1ccc(O)cc1)C(N)=O` (Nonanoyl-Pro-Tyr-NH2) had an ED50 of 0.5 mg/kg.
In the case of `CCN1CCC[C@H]1CNC(=O)c1cc(S(N)(=O)=O)ccc1OC` [LEVOSULPIRIDE], the median effective dose (ED50) was greater than 120 mg/kg in the data set on Rattus norvegicus [1], 16.5 mg/kg with Rattus norvegicus [2] and 17.5 mg/kg in the data set on Mus musculus. In addition, in data set [3], the median lethal dose (LD50) was 250 mg/kg.
As to `CC(C)(C)OC(=O)N1CCC[C@@H]1C(=O)N[C@@H](Cc1ccc(O)cc1)C(N)=O`, it took a dose of 0.4 mg/kg to reach the 50% effect level in the data set with Mus musculus (ED50).
In the data set on Mus musculus, `NC(=O)[C@H](Cc1ccc(O)cc1)NC(=O)[C@H]1CCCN1` returned a median effective dose (ED50) of 3.6 mg/kg.
The same measure, in the same setting: the value for `CC(C)(C)OC(=O)N1CCC[C@H]1C(=O)N[C@@H](Cc1ccc(O)cc1)C(N)=O` was 2.5 mg/kg.

The record behind these values is ChEMBL document CHEMBL1131453, “Design of N-acylprolyltyrosine "tripeptoid" analogues of neurotensin as potential atypical antipsychotic agents” (J Med Chem, 1998).
